Data from ChEMBL document CHEMBL3244135, “11,12-Secoprostaglandins. 1. Acylhydroxyalkanoic acids and related compounds” (J Med Chem, 1977).
Active and inactive are the calls of the source. No cut-off for these calls is given here.

Experiments:
Mus musculus [1] = species on record: Mus musculus; assay: Binding affinity to prostanoid receptor in [8-14C]-adenine-treated CD-1 mouse ovary assessed as increase in c-AMP production at 10 ug/mL after 30 mins by paper chromatographic analysis in presence of phosphodiesterase inhibitor theophylline; type: tissue-based; conditions: Female gonad
Summary of the method: (§1)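 Virgin CD-1 female mice over 70 days old; three ovaries (15-25 mg), denuded of fat, preincubated 1 h at 37 °C in 2 ml aerated Krebs–Ringer phosphate pH 7.2 with 1 μCi adenine-8-14C. Theophylline (0.2 ml of 0.05 M stock) and compound in Me2SO then added, 30 min at 37 °C. Stopped with trichloroacetic acid; cAMP-14C isolated, paper chromatography; expressed as fold over untreated ovaries.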

Mus musculus [2] = species on record: Mus musculus; assay: Binding affinity to prostanoid receptor in [8-14C]-adenine-treated CD-1 mouse ovary assessed as increase in c-AMP production at 25 ug/mL after 30 mins by paper chromatographic analysis in presence of phosphodiesterase inhibitor theophylline; type: tissue-based; conditions: Female gonad; summary of the method: as §1
Mus musculus [3] = species on record: Mus musculus; assay: Binding affinity to prostanoid receptor in [8-14C]-adenine-treated CD-1 mouse ovary assessed as increase in c-AMP production at 100 ug/mL after 30 mins by paper chromatographic analysis in presence of phosphodiesterase inhibitor theophylline; type: tissue-based; conditions: Female gonad; summary of the method: as §1
Rattus norvegicus = species on record: Rattus norvegicus; assay: Binding affinity to prostanoid receptor in Holtzman rat lipocytes assessed as compound equivalent to 1 ng cold PGE1 in displacing [3H]-PGE1 from receptor after 30 mins; type: cell-based; conditions: in the assay text read “after 60 mins” for “after 30 mins”
Summary of the method: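 Test compound at appropriate concentrations incubated with 0.4 ng [3H]-PGE1 and 125 μg rat lipocyte binding preparation for 60 min at 37 °C. Bound [3H]-PGE1 then measured.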

[4] = target: T1, 15-hydroxyprostaglandin dehydrogenase [NAD(+)] (Homo sapiens, UniProt P15428); assay: Stability of the compound assessed as prostaglandin 15-hydroxydehydrogenase (unknown origin)-mediated metabolite formation; type: ADME
T1 sequence (P15428 whole entry): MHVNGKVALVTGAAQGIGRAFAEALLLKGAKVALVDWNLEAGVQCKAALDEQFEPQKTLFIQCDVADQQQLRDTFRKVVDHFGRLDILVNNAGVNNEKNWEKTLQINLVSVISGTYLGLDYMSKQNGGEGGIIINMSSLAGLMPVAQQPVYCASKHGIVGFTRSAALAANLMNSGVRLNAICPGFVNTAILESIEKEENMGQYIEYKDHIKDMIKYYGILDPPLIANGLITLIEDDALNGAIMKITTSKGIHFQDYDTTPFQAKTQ

Mus musculus [5] = species on record: Mus musculus; assay: Binding affinity to prostanoid receptor in [8-14C]-adenine-treated CD-1 mouse ovary assessed as increase in c-AMP production at 0.01 ug/mL after 30 mins by paper chromatographic analysis in presence of phosphodiesterase inhibitor theophylline; type: tissue-based; conditions: Female gonad; summary of the method: as §1
Mus musculus [6] = species on record: Mus musculus; assay: Binding affinity to prostanoid receptor in [8-14C]-adenine-treated CD-1 mouse ovary assessed as increase in c-AMP production at 0.05 ug/mL after 30 mins by paper chromatographic analysis in presence of phosphodiesterase inhibitor theophylline; type: tissue-based; conditions: Female gonad; summary of the method: as §1
Mus musculus [7] = species on record: Mus musculus; assay: Binding affinity to prostanoid receptor in [8-14C]-adenine-treated CD-1 mouse ovary assessed as increase in c-AMP production at 0.1 ug/mL after 30 mins by paper chromatographic analysis in presence of phosphodiesterase inhibitor theophylline; type: tissue-based; conditions: Female gonad; summary of the method: as §1
Mus musculus [8] = species on record: Mus musculus; assay: Binding affinity to prostanoid receptor in [8-14C]-adenine-treated CD-1 mouse ovary assessed as increase in c-AMP production at 1 ug/mL after 30 mins by paper chromatographic analysis in presence of phosphodiesterase inhibitor theophylline; type: tissue-based; conditions: Female gonad; summary of the method: as §1
Mus musculus [9] = species on record: Mus musculus; assay: Binding affinity to prostanoid receptor in [8-14C]-adenine-treated CD-1 mouse ovary assessed as increase in c-AMP production at 50 ug/mL after 30 mins by paper chromatographic analysis in presence of phosphodiesterase inhibitor theophylline; type: tissue-based; conditions: Female gonad; summary of the method: as §1
Mus musculus [10] = species on record: Mus musculus; assay: Binding affinity to prostanoid receptor in [8-14C]-adenine-treated CD-1 mouse ovary assessed as increase in c-AMP production at 200 ug/mL after 30 mins by paper chromatographic analysis in presence of phosphodiesterase inhibitor theophylline; type: tissue-based; conditions: Female gonad; summary of the method: as §1
Canis familiaris [11] = assay: Renal vasodilatory activity in dog assessed as increase in renal blood flow at 0.5 mg/kg/min, iv administered as infusion relative to control; type: functional, Canis lupus familiaris, Kidney
Summary of the method: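 Anesthetized dogs given intravenous infusion of 0.5 mg/kg/min. Renal blood flow measured electromagnetically in a single kidney. Read-out is the maximum increase above the control flow value.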

Cavia porcellus [12] = assay: Inhibition of collagen-induced platelet aggregation in po dosed guinea pig; type: functional
Summary of the method: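 Test compound given orally to guinea pigs. Collagen-induced platelet aggregation then measured. Potency expressed as ED50 in mg/kg.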

Canis familiaris [13] = assay: Renal vasodilatory activity in dog assessed as increase in renal blood flow administered through infusion into renal artery; type: functional, organism-based; conditions: Canis lupus familiaris; Kidney
Cavia porcellus [14] = assay: Inhibition of collagen-induced platelet aggregation in ip dosed guinea pig; type: functional

Row | SMILES | fold change (FC) (Mus musculus [1]) | fold change (FC) (Mus musculus [2]) | fold change (FC) (Mus musculus [3]) | Activity (Rattus norvegicus) | Stability [4] | other results
1 | CCCCC[C@H](O)C#CCC(CCCCCCC(=O)O)C(C)=O (some centres undefined) | 3 | 7 |  |  | Stable | 
2 | CC(=O)C(CCCCCCC(=O)O)CCCC1(O)CCCCC1 (centres undefined) | 1 | 3 | 4 | > 125 µgequiv | Stable | 
3 | CCCCCC(O)/C=C/CC(CCCCCCC(=O)O)C(C)=O (centres undefined) | 2 | 8 | 14 | 3.2 µgequiv | Stable | 
4 | CCCCCC(O)CCCC(CCCCCCC(=O)O)C(C)=O (mixture of isomers) [listing 1 of 2 here] | 11 | 14 | 23 | 1.7 µgequiv |  | fold change (FC) (Mus musculus [8]): 2; fold change (FC) (Mus musculus [9]): 16; fold change (FC) (Mus musculus [10]): 16
5 | CCCCCC[C@@H](O)C/C=C/CCCCCCCC(=O)O |  |  | 2 |  |  | fold change (FC) (Mus musculus [9]): 2; fold change (FC) (Mus musculus [10]): 1
6 | CCCCCCCC(O)CCCC(CCCCCCC(=O)O)C(C)=O (centres undefined) | 19 | 37 | 39 | 6.6 µgequiv | Stable | 
7 | CCCC(O)CCCCCC(CCCCCCC(=O)O)C(C)=O (centres undefined) | 4 | 4 | 8 | 65 µgequiv | Stable | 
8 | CC(=O)C(CCCCCCC(=O)O)CCCC(O)CCc1ccccc1 (centres undefined) | 1 | 1 | 2 |  | Stable | 
9 | CCCCCC(O)CCCC(CCCCCCC(=O)O)C(C)=O (mixture of isomers) [listing 2 of 2 here] |  |  |  |  | Stable | Activity (Canis familiaris [11]): 92 mL/min; ED50 (Cavia porcellus [12]): 6.5 mg/kg
10 | CCCCCC(O)CCCC(CCCCCCC(=O)O)C(C)=O (racemic) | 7 | 19 | 23 |  |  | 
11 | CC(=O)C(CCCCCCC(=O)O)CCCC(C)O (centres undefined) |  | 1 | 1 | > 100 µgequiv | Stable | 
12 | CCCCC[C@H](O)/C=C/[C@H]1[C@H](O)CC(=O)[C@@H]1CCCCCCC(=O)O [ALPROSTADIL] |  |  |  |  |  | fold change (FC) (Mus musculus [5]): 8; fold change (FC) (Mus musculus [6]): 29; fold change (FC) (Mus musculus [7]): 25; fold change (FC) (Mus musculus [8]): 54; Activity (Canis familiaris [13]): Active; inhibition (Cavia porcellus [12]): inactive; ED50 (Cavia porcellus [14]): 0.02 mg/kg
13 | CCCCCC(C)(O)CCCC(CCCCCCC(=O)O)C(C)=O (centres undefined) | 4 | 9 | 11 | 0.4 µgequiv | Stable | 
14 | CCCCCC(O)CCCC(CCCCCCC(=O)O)C(=O)CC (centres undefined) | 6 | 17 | 26 | 2.4 µgequiv | Stable | 
15 | CCCCC[C@@H](O)C#CCC(CCCCCCC(=O)O)C(C)=O (some centres undefined) | 2 | 3 | 3 |  | Stable | 
16 | CCCCCCC(O)CCC(CCCCCCC(=O)O)C(C)=O (centres undefined) | 5 |  | 11 | 41 µgequiv | Stable | 
17 | CCCCCC(O)CCCC(CCCCCCC(=O)O)C(C)O (centres undefined) | 15 | 25 | 33 | 2.5 µgequiv | Stable | 

Further lines, with some results ahead:

Row | fold change (FC) (Mus musculus [1]) | fold change (FC) (Mus musculus [2]) | fold change (FC) (Mus musculus [3]) | Activity (Rattus norvegicus) | Stability [4] | SMILES | other results
18 | 2 | 4 | 9 | 7 µgequiv | Stable | CCCCCC(=O)CCCC(CCCCCCC(=O)O)C(C)=O (centres undefined) | 
19 | 80 |  |  | 1.4 ngequiv |  | CCCCC[C@H](O)/C=C/[C@H]1[C@H](O)CC(=O)[C@@H]1C/C=C\CCCC(=O)O | fold change (FC) (Mus musculus [5]): 14; fold change (FC) (Mus musculus [6]): 35; fold change (FC) (Mus musculus [7]): 57; fold change (FC) (Mus musculus [8]): 75
20 |  | 1 | 1 | 450 µgequiv | Stable | CC(=O)C(CCCCO)CCCCCCC(=O)O (centres undefined) | 
21 | 8 | 9 | 18 | 4.6 µgequiv | Stable | CCCCCC(O)CCCC(CO)CCCCCCC(=O)O (centres undefined) | 
22 | 1 | 1 | 1 | > 125 µgequiv | Stable | CC(=O)C(CCCCCCCCCO)CCCCCCC(=O)O (centres undefined) | 
23 | 2 | 4 | 7 |  | Stable | CCCCCC(O)C#CCC(CCCCCCC(=O)O)C(C)=O (centres undefined) | 
24 | 5 | 12 | 19 | 2.1 µgequiv | Stable | CCCCC[C@@H](O)CCCC(CCCCCCC(=O)O)C(C)=O (some centres undefined) | 
25 | 19 | 25 | 29 | 3.2 µgequiv | Stable | CCCCC[C@H](O)CCCC(CCCCCCC(=O)O)C(C)=O (some centres undefined) | 
26 | 9 | 9 | 20 | 2.1 µgequiv | Stable | CCCCC(O)CCCCC(CCCCCCC(=O)O)C(C)=O (centres undefined) | 
27 |  | 1 | 1 |  | Stable | CC(=O)C(CC#CC1(O)CCCCC1)CCCCCCC(=O)O (centres undefined) | 
